Laboratory results taken from ChEMBL document CHEMBL6071141, “In vitro and in vivo evaluation of Bombesin-MMAE conjugates for targeted tumour therapy” (Eur J Med Chem, 2024).
Square brackets hold non-standard residues; d marks the D form. Peptide text beside a SMILES is read from it. Sta = CC(C)C[C@H](N)[C@@H](O)CC(=O)O; Nle = CCCC[C@H](N)C(=O)O; βAla = NCCC(=O)O

Assays:
[1] = Displacement of 125 I- [Tyr4] from bombesin receptor 1 (unknown origin) assessed as inhibition by radioligand competitive binding assay; design: species or system Homo sapiens
[2] = target: Gastrin-releasing peptide receptor (Homo sapiens, UniProt P30550); experiment: Displacement of 125 I- [Tyr4] from bombesin receptor 2 (unknown origin) assessed as inhibition by radioligand competitive binding assay
[3] = target: T1, Bombesin receptor subtype-3 (Homo sapiens, UniProt P32247); experiment: Displacement of 125 I- [Tyr4] from bombesin receptor 3 (unknown origin) assessed as inhibition by radioligand competitive binding assay
T1 sequence (P32247 whole entry): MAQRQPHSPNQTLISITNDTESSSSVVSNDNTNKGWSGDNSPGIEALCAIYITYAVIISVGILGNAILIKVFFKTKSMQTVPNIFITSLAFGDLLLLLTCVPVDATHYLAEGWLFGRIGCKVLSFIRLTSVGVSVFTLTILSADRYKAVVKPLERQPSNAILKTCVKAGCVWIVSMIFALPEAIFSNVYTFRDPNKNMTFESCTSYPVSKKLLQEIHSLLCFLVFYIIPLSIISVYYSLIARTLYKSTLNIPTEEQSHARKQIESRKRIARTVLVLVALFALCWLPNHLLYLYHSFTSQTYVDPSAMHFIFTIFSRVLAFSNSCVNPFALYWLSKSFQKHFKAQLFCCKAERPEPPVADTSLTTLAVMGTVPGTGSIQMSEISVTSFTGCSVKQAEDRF

[4] = Cytotoxicity against human PC-3 cells assessed as inhibition of cell growth incubated for 72 hrs by CellTiter 96 aqueous assay; format: toxicity, cell-based
Method in brief: (§1)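 PC-3 or MDA-MB-231 cells were treated the day after seeding with serial dilutions, from 2000 nM for conjugates and 100 nM for MMAE, for 72 h. Then the assay was stopped, or run 72 h more after a medium change (single) or re-treatment (double). Controls got 0.05 % DMSO. Read-out was MTS absorbance at 490 nm after 90 min. IC50 by non-linear regression; ≥2 experiments, triplicates.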

[5] = Cytotoxicity against human cells MDA-MB-231 assessed as inhibition of cell growth incubated for 72 hrs by CellTiter 96 aqueous assay; format: toxicity, cell-based; conditions: MDA-MB-231 cells; method in brief: as §1
[6] = Cytotoxicity against human PC-3 cells assessed as inhibition of cell growth incubated with compound for 72 hrs followed by further incubated for 72 hrs (single treatment) by CellTiter 96 aqueous assay; format: toxicity, cell-based; method in brief: as §1
[7] = Cytotoxicity against human PC-3 cells assessed as inhibition of cell growth incubated for 72 hrs and followed by treated with compound continued incubation for further 72 hrs (double treatment) after retreatment of compound by CellTiter 96 aqueous assay; format: toxicity, cell-based; method in brief: as §1
[8] = Cytotoxicity against human MDA-MB-231 cells assessed as inhibition of cell growth incubated with compound for 72 hrs followed by further incubated for 72 hrs (single treatment) by CellTiter 96 aqueous assay; format: toxicity, cell-based; method in brief: as §1
[9] = Cytotoxicity against human MDA-MB-231 cells assessed as inhibition of cell growth incubated for 72 hrs and followed by treated with compound continued incubation for further 72 hrs (double treatment) after retreatment of compound by CellTiter 96 aqueous assay; format: toxicity, cell-based; method in brief: as §1

Sequence of Gastrin-releasing peptide receptor (P30550 whole entry): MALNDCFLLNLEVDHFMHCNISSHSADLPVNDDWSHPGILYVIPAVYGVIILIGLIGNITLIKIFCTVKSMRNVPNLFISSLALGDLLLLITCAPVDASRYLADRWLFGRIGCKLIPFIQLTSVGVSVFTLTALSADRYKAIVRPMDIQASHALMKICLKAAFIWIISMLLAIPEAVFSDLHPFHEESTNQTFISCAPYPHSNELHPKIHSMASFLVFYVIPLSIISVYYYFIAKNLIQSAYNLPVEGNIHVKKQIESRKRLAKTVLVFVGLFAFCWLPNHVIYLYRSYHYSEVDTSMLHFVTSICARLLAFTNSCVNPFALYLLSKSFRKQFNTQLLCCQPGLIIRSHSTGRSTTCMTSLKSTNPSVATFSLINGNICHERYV

SMILES | IC50 [1] [µM] | IC50 [2] [µM] | IC50 [3] [µM] | IC50 at 72 h [4] [µM] | IC50 at 72 h [5] [µM] | IC50 at 144 h [6] [µM] | IC50 at 144 h [7] [µM] | IC50 at 144 h [8] [µM] | IC50 at 144 h [9] [µM]
CC(=O)N[C@@H](CS)C(=O)N[C@H](C(=O)N[C@@H](CC(C)C)[C@@H](O)CC(=O)N[C@H](Cc1ccccc1)C(=O)N[C@H](CCC(N)=O)C(=O)NCC(=O)N[C@@H](CC(C)C)C(=O)N[C@@H](C)C(=O)N[C@@H](Cc1c[nH]c2ccccc12)C(=O)N[C@@H](Cc1c[nH]cn1)C(N)=O)C(C)C | > 10 | 4.75 | > 10 | – | – | – | – | – | –
CCCC[C@H](NC(=O)C[C@H](O)[C@H](CC(C)C)NC(=O)[C@H](Cc1c[nH]cn1)NC(=O)CNC(=O)[C@@H](NC(=O)[C@H](C)NC(=O)[C@H](Cc1c[nH]c2ccccc12)NC(=O)[C@H](CCC(N)=O)NC(=O)[C@@H](Cc1ccccc1)NC(C)=O)C(C)C)C(=O)N[C@@H](CS)C(N)=O | > 10 | > 10 | > 10 | – | – | – | – | – | –
CCCC[C@H](NC(=O)C[C@H](O)[C@H](CC(C)C)NC(=O)[C@H](Cc1c[nH]cn1)NC(=O)CN(C)C(=O)[C@@H](NC(=O)[C@H](C)NC(=O)[C@H](Cc1c[nH]c2ccccc12)NC(=O)[C@H](CCC(N)=O)NC(=O)[C@@H](Cc1ccccc1)NC(C)=O)C(C)C)C(=O)N[C@@H](CS)C(N)=O | > 10 | > 10 | > 1 | – | – | – | – | – | –
CCCC[C@H](NC(=O)C[C@H](O)[C@H](CC(C)C)NC(=O)[C@H](Cc1c[nH]cn1)NC(=O)CCNC(=O)[C@@H](NC(=O)[C@H](C)NC(=O)[C@H](Cc1c[nH]c2ccccc12)NC(=O)[C@H](CCC(N)=O)NC(=O)[C@@H](Cc1ccccc1)NC(C)=O)C(C)C)C(N)=O (Ac-[dF]QWAV[βAla]H[Sta][Nle]-NH2) | > 10 | > 10 | > 10 | – | – | – | – | – | –
CCCC[C@H](NC(=O)C[C@H](O)[C@H](CC(C)C)NC(=O)[C@H](Cc1c[nH]cn1)NC(=O)CCNC(=O)[C@@H](NC(=O)[C@H](C)NC(=O)[C@H](Cc1c[nH]c2ccccc12)NC(=O)[C@H](CCC(N)=O)NC(=O)[C@@H](Cc1ccccc1)NC(=O)[C@H](CS)NC(C)=O)C(C)C)C(N)=O | > 10 | 2.18 | > 10 | – | – | – | – | – | –
CCCC[C@H](NC(=O)C[C@H](O)[C@H](CC(C)C)NC(=O)[C@H](Cc1c[nH]cn1)NC(=O)CCNC(=O)[C@@H](NC(=O)[C@H](C)NC(=O)[C@H](Cc1c[nH]c2ccccc12)NC(=O)[C@H](CCC(N)=O)NC(=O)[C@@H](Cc1ccccc1)NC(=O)[C@H](CSC1CC(=O)N(CCCCCC(=O)N[C@H](C(=O)N[C@@H](CCCNC(N)=O)C(=O)Nc2ccc(COC(=O)N(C)[C@H](C(=O)N[C@H](C(=O)N(C)[C@@H]([C@@H](C)CC)[C@@H](CC(=O)N3CCC[C@H]3[C@H](OC)[C@@H](C)C(=O)N[C@H](C)[C@@H](O)c3ccccc3)OC)C(C)C)C(C)C)cc2)C(C)C)C1=O)NC(C)=O)C(C)C)C(N)=O (stereo partly drawn) | – | – | – | 0.852 | 1.28 | 0.132 | 0.121 | 0.218 | 0.176
CC(=O)N[C@H](Cc1ccccc1)C(=O)N[C@@H](CCC(N)=O)C(=O)N[C@@H](Cc1c[nH]c2ccccc12)C(=O)N[C@@H](C)C(=O)N[C@H](C(=O)NCC(=O)N[C@@H](Cc1c[nH]cn1)C(=O)N[C@@H](CC(C)C)[C@@H](O)CC(=O)N[C@@H](CC(C)C)C(N)=O)C(C)C | > 10 | – | 0.00111 | – | – | – | – | – | –
